Bioassay records: PubChem BioAssay, The Scripps Research Institute Molecular Screening Center
MC4R ag barr – agonists of human melanocortin 4 receptor (MC4R) beta-arrestin; U2OS MC4R beta-arrestin complementation, luminescence; percent of melanotan II response, DMSO zero; 360,000 compounds, 0.98% hits; AID 540308; activation, % at 8.9 µM; P32245;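 active = activation above a per-plate cutoff, the mean activation of sample wells on that plate plus 3 SD, cut at about 8% in these data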
GAA850 FXN act – frataxin GAA850 promoter activation | HEK293 lucGAA850 FXN promoter luciferase reporter, 24 h; percent of 10 µM SAHA response | activation, % at 6 µM | 360,000 compounds, 0.56% hits | AID 540364;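 active = activation above the average of all compounds screened plus 3 SD, cutoff fixed separately per campaign, cut at about 7.5% in these data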;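 also: 0% = DMSO wells and 100% = 10 µM SAHA wells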
HTR2A ag – agonists of mouse serotonin 5-HT2A receptor (HTR2A). activation, % at 7.6 µM. CHO-K1 mHTR2A beta-arrestin complementation, luminescence; percent of 30 µM serotonin response. 360,000 compounds, 0.66% hits. AID 624169. P35363;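 active = activation above a run cutoff, the mean activation of all tested compounds plus 3 SD, cut at about 14% in these data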;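 also: 0% = plate median of compound wells and 100% = 30 µM serotonin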
MC4R antag cAMP – antagonists of human melanocortin 4 receptor (MC4R); P32245; MC4R-expressing cells, MTII-stimulated cAMP, LANCE TR-FRET; inhibition, % at 6.5 µM; 360,000 compounds, 0.48% hits; AID 540295;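 active = inhibition above its plate's cutoff, the mean of tested wells on that plate plus 3 SD, cut at about 29% in these data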;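 also: 0% = Melanotan II alone and 100% = Melanotan II plus saturating MCL0020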
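Assay system: U2OS cells stably expressing human melanocortin 4 receptor (MC4R) / Dosing: 6.5 µM / Timing: compound 30 min, challenge 1 h, detection 1 h / Measured by: Eu-cAMP/anti-cAMP TR-FRET, emission 671 nm / Replicates: singlicate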
AHR activator – human AHR activation. AHR-responsive luciferase reporter cells, luminescence. activation, % at 5 µM. 320,000 compounds, 2.5% hits. AID 2796; in the data active = activation above about 47%;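 also: 0% = vehicle wells and 100% = reference agonist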
Target sequence (P35869 whole entry, looked up): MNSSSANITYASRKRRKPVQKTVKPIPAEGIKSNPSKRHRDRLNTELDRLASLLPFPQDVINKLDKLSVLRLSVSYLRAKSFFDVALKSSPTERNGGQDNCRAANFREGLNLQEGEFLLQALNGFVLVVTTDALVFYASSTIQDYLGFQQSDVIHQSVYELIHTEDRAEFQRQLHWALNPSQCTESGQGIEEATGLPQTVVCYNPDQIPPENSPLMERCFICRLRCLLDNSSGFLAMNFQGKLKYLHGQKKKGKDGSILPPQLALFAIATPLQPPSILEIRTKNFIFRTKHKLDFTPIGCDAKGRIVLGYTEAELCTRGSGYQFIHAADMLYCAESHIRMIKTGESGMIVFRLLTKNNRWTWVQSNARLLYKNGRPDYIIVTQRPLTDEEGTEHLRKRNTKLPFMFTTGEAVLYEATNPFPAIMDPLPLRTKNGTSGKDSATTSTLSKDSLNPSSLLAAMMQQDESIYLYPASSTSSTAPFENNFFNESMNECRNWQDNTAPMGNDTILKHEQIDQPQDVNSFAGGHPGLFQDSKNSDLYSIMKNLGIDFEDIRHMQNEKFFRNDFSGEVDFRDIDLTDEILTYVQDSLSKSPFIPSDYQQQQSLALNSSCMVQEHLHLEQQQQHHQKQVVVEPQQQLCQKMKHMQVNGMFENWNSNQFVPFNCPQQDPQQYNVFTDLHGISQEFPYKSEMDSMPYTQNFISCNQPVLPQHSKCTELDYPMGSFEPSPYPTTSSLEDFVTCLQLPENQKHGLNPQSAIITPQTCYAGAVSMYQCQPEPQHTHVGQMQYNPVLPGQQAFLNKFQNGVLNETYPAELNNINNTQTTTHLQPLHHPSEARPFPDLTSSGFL
MOR ag counter – OPRM1 agonism in mouse HTR2A counterscreen. shares compounds with HTR2A ag. U2OS OPRM1 beta-arrestin PathHunter, luminescence; DMSO 0%, DAMGO 9.3 µM 100%. 2,300 compounds, 5.3% hits. activation, % at 9.3 µM;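 active = mean activation above the mean of DMSO-only wells plus 3 SD, cut at about 0.5% in these data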
m5-HT2A ag conf – mouse HTR2A agonism confirmed; CHO-K1 PathHunter beta-arrestin recruitment, luminescence; DMSO 0%, 30 µM serotonin 100%; 2,300 compounds, 19% hits; activation, % at 7.6 µM; shares compounds with HTR2A ag;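 active = mean activation across triplicates above the hit threshold derived in the original primary screen, cut at about 15% in these data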
The depositor's hits bear a star; . = not tested or not shown. This is a sample that favours compounds with a hit; in the whole collection about 4.7% have one here.

SMILES | MC4R ag barr | GAA850 FXN act | HTR2A ag | MC4R antag cAMP | AHR activator | MOR ag counter | m5-HT2A ag conf
Cc1ccc(C(=O)CSc2n[nH]c(C)n2)cc1 | 0.7 | 3.3 | 0.3 | 14.2 | 2.0 | . | .
Cc1ccc(N2CCN(C(=O)c3cc(-c4ccc(F)cc4)[nH]c3C)CC2C)cc1 (stereo not drawn) | 2.6 | 0.3 | 2.9 | 8.0 | . | . | .
CC(=O)NCc1nc2ccccc2n1C(C)C | 0.1 | -0.1 | 18.1* | 7.2 | 0.4 | -0.4 | -3.0
CCC(C)Oc1nc2c(c(=O)n(C)c(=O)n2C)n1C (stereo not drawn) | 0.1 | 1.8 | 17.1* | -4.4 | 10.0 | -0.6 | -2.4
O=C(CSc1nnc(Cc2cc(=O)[nH]c(=O)[nH]2)n1-c1ccccc1)N1CCCc2ccccc21 | -0.4 | 2.6 | 16.1* | 5.4 | 4.3 | -0.7 | -2.3
CCN(CC)CCCNC(=O)CNC(=O)c1nn(-c2ccc(OC)cc2OC)c(=O)c2ccccc12 | -1.3 | 1.9 | 8.7 | -1.1 | . | . | .
CCOC(=O)N1CCN(Cc2ccc3c(c2)OCO3)CC1 | -0.5 | 2.3 | 37.1* | -0.7 | -0.7 | -0.6 | 107.0*
COc1ccc(C2C(C#N)C(C#N)N3CCCN23)cc1 (stereo not drawn) | -0.1 | -1.4 | -2.5 | 1.4 | 1.0 | . | .
Cc1cc(C)n(CCN(C)C(=O)C2CCC(=O)N(CCc3cccc(F)c3)C2)n1 (stereo not drawn) | 0.1 | 3.5 | 15.0* | 1.1 | -1.0 | -0.4 | -3.5
CCOC(=O)c1cc(Cl)c2c(ccc3ccccc32)n1 | -2.1 | 1.2 | -5.4 | 0.8 | . | . | .
CC(Oc1ccc(F)cc1)C(=O)N(CCC1=CCCCC1)c1c(N)n(Cc2ccccc2)c(=O)[nH]c1=O (stereo not drawn) | -4.1 | -6.1 | -5.2 | 3.5 | -1.1 | . | .
COc1cccc(OCC(O)CN2CCC(CN3C(=O)c4cccc5cccc(c45)C3=O)CC2)c1 (stereo not drawn) | 2.1 | 1.5 | -3.1 | 13.8 | 0.8 | . | .
Cc1ccc(/C=N/NC(=O)CN2C(=O)CSc3ccccc32)o1 | -1.6 | 1.2 | 20.4* | 21.6 | 4.4 | -0.5 | -3.4
O=C(CCCN1C(=O)C(c2ccccc2)Oc2cccnc21)NCc1ccc(F)cc1 (stereo not drawn) | -0.7 | -0.5 | -0.2 | 6.9 | 0.0 | . | .
Cc1ccc(NC(=O)COC(=O)c2c(-c3ccccc3)noc2C)c(C)c1 | 0.4 | 0.2 | -3.9 | 11.5 | 1.4 | . | .
O=C(Nc1ccc(S(=O)(=O)N2CCCCCC2)cc1)c1ccco1 | -2.7 | 6.3 | 14.6* | -2.6 | -1.2 | -0.6 | -2.3
Cc1nc(C(=O)NC2CCCCC2)sc1C1(C)CC(c2cccnc2)=NO1 (stereo not drawn) | . | . | . | . | -0.1 | . | .
CCOCCn1ccc2c(OCC(=O)NCc3ccccc3)cccc2c1=O | 4.1 | -1.1 | -0.4 | 10.6 | 0.0 | . | .
CC(C)(C)c1ccc(CC(=O)N2CCC2(C)C(=O)NS(=O)(=O)c2cccc(OC(F)F)c2)cc1 (stereo not drawn) | 2.2 | 0.3 | 16.3* | 13.4 | . | 0.2 | 4.0
Cc1ccc(C)c(NC(=O)c2ccc[n+](Cc3ccc([N+](=O)[O-])cc3)c2)c1 | -2.7 | 0.7 | 15.2* | -2.7 | 0.0 | -0.7 | -3.4
C=CCn1nc(C(=O)Nc2ccc(OC)cc2)cc1-c1sc(NC(=O)c2ccccc2)nc1C | . | . | 5.8 | . | . | . | .
Cc1ccc(N(Cc2ccccc2)C(=O)c2ccc(C)c(S(=O)(=O)N3CCOCC3)c2)cc1 | 0.4 | -0.5 | 14.9* | 12.4 | 2.7 | -0.1 | 2.4
COc1ccc(C2=NN(C(=O)CCC(=O)O)C(c3ccc([N+](=O)[O-])cc3)C2)cc1 (stereo not drawn) | -1.0 | 3.4 | 18.9* | 6.3 | . | -0.8 | -4.4
Cc1ccc(C(=O)N2CCN(Cc3ccc4c(c3)OCO4)CC2)o1 | 0.6 | 0.3 | 20.3* | 1.2 | -0.3 | -0.5 | 11.9
O=C(COC(=O)c1ccc(F)cc1F)NC(=O)Nc1ccc2c(c1)OCCO2 | 3.3 | -0.4 | -1.6 | 11.8 | 1.2 | . | .
SMILES | MC4R ag barr | GAA850 FXN act | HTR2A ag | MC4R antag cAMP | AHR activator | MOR ag counter | m5-HT2A ag conf
O=C1C2CCCN2C(c2ccc(F)cc2)N1c1cccc(Cl)c1 (stereo not drawn) | -0.9 | -0.1 | 16.9* | -1.1 | -0.3 | -0.5 | 1.3
Cc1cccc(NC(=O)CN(c2ccc(C(C)C)cc2)S(=O)(=O)c2c(C)nn(C)c2C)n1 | -0.8 | 1.9 | 15.8* | 9.8 | 15.0 | -0.7 | -2.5
CCN1C(C#N)=C(C#N)N=C(C)CC1(C)C | -3.1 | 1.5 | 24.9* | -0.6 | 2.1 | -0.5 | -4.2
CCCCNC(=O)C1(C)CCCCN1C(=O)c1ccc(C#N)cc1 (stereo not drawn) | -1.6 | 0.8 | -5.0 | 3.3 | . | . | .
CC(=O)c1cccc(NC(=O)/C=C/c2ccc([N+](=O)[O-])s2)c1 | -2.1 | 7.2 | -1.8 | -2.5 | . | . | .
COc1cccc(-c2nc(NC3CCCC3)c3ccccc3n2)c1O | 0.3 | 3.5 | 77.5* | 20.9 | 17.9 | -0.1 | 81.2*
OCC1(Cc2ccc(Cl)cc2)CCN(CC2CC=CCC2)CC1 (stereo not drawn) | 0.7 | -0.9 | 14.8* | 18.2 | 1.9 | -0.3 | 14.2
COC(=O)[C@]12CCCCC=C1N(Cc1ccc(Cl)cc1Cl)C(=O)[C@H](CC(=O)NCCCCc1ccccc1)C2 | . | . | -2.6 | . | . | . | .
C=CCn1c(SCC(=O)NC2CCCCC2)nnc1-c1ccccn1 | -2.8 | 1.2 | 14.4* | 6.1 | -1.8 | -0.7 | -1.2
Cc1cc(Cl)cc(C)c1OCCNCc1ccccc1 | 2.5 | -0.2 | 21.4* | 5.4 | 1.8 | -0.3 | 11.2
COc1ccc2nc(NC(=O)CCc3cc(OC)c(OC)c(OC)c3)sc2c1 | 0.2 | -1.4 | -0.8 | 6.2 | 1.6 | . | .
CCOc1ccc(CCNC(=O)C2=C(C)C(=O)OC23CCC(C)CC3)cc1 (stereo not drawn) | 1.2 | -0.7 | 16.3* | 13.7 | -0.9 | -0.3 | -2.5
Clc1ccc(CN2CCN(c3ncccn3)CC2)cc1Cl | 0.9 | -1.6 | 27.1* | 9.0 | -7.3 | 0.0 | 112.1*
CCN(CC(=O)Nc1ccc2c(c1)OCCO2)C(=O)CCOc1ccccc1 | -0.3 | 0.6 | -3.3 | -0.8 | 0.7 | . | .
N#Cc1sc2nc3c(c(-c4ccco4)c2c1N)CCCC3 | -1.0 | 3.5 | 18.6* | 3.6 | 0.5 | 0.2 | 2.4
Cc1ccc(C)c(C(Nc2ccccc2)c2ccc3ccc(C)nc3c2O)c1 (stereo not drawn) | . | . | -8.1 | . | . | . | .
COCC(C)NC(=O)COCc1cc(-c2ccc3c(c2)OCO3)on1 (stereo not drawn) | 0.9 | -1.1 | 6.4 | 16.5 | 3.1 | . | .
